ChEMBL document CHEMBL2010755, “Synthesis of new sulfonamides as lipoxygenase inhibitors” (Bioorg Med Chem, 2012)

Legend:
[1] = Inhibition of lipoxygenase using linoleic acid as substrate at 0.5 mM after 10 mins preincubation
Outline: (§1)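 Purified lipoxygenase (600 units per well) in 100 mM sodium phosphate buffer pH 8.0, with test compound. Pre-read at 234 nm, preincubated 10 min at 25 °C, then started with linoleic acid. Absorbance change at 234 nm read after 6 min. Percent inhibition tested at 0.5 mM. IC50 obtained from dilutions of compounds exceeding 50% inhibition. Triplicates, mean ± SEM.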

[2] = Inhibition of lipoxygenase using linoleic acid as substrate after 10 mins preincubation; outline: as §1

COC(=O)c1ccc(N(C)S(=O)(=O)c2ccc(C)cc2)cc1
inhibition [1]: 88.5% | IC50 [2]: 189 µM

O=c1c(O)c(-c2ccc(O)c(O)c2)oc2cc(O)cc(O)c12 [QUERCETIN]
IC50 [2]: 37.1 µM

C=CCN(c1ccc(C(=O)O)cc1)S(=O)(=O)c1ccc(C)cc1
inhibition [1]: 96.2% | IC50 [2]: 219 µM

CCCCCN(c1ccc(C(=O)O)cc1)S(=O)(=O)c1ccc(C)cc1
inhibition [1]: 98.6% | IC50 [2]: 68.6 µM

CC(C)=CCN(c1ccc(C(=O)O)cc1)S(=O)(=O)c1ccc(C)cc1
inhibition [1]: 98.7% | IC50 [2]: 15.8 µM

CCOC(=O)c1ccc(N(CC)S(=O)(=O)c2ccc(C)cc2)cc1
inhibition [1]: 97.6% | IC50 [2]: 231 µM

Cc1ccc(S(=O)(=O)Nc2ccc(C(=O)O)cc2)cc1
inhibition [1]: 99.4% | IC50 [2]: 139 µM

Cc1ccc(S(=O)(=O)N(C(=O)c2ccc(Cl)cc2)c2ccc(C(=O)O)cc2)cc1
inhibition [1]: 98.1% | IC50 [2]: 176 µM

Cc1ccc(S(=O)(=O)N(Cc2ccccc2)c2ccc(C(=O)O)cc2)cc1
inhibition [1]: 85.1% | IC50 [2]: 59.1 µM

Cc1ccc(S(=O)(=O)N(CCCl)c2ccc(C(=O)O)cc2)cc1
inhibition [1]: 21.9% | IC50 [2]: > 600 µM

CCCN(c1ccc(C(=O)O)cc1)S(=O)(=O)c1ccc(C)cc1
inhibition [1]: 40% | IC50 [2]: > 500 µM

Cc1ccc(S(=O)(=O)Nc2ccc(C(=O)OCC#N)cc2)cc1
inhibition [1]: 97% | IC50 [2]: 232 µM

Cc1ccc(S(=O)(=O)N(C(=O)c2ccccc2)c2ccc(C(=O)O)cc2)cc1
inhibition [1]: 99% | IC50 [2]: 91.7 µM

CCCCN(c1ccc(C(=O)O)cc1)S(=O)(=O)c1ccc(C)cc1
inhibition [1]: 99.4% | IC50 [2]: 61.4 µM

Cc1ccc(S(=O)(=O)N(C/C=C/c2ccccc2)c2ccc(C(=O)OC/C=C/c3ccccc3)cc2)cc1
inhibition [1]: 26.9% | IC50 [2]: > 600 µM

O=c1cc(-c2ccccc2)oc2cc(O)c(O)c(O)c12 [BAICALEIN]
IC50 [2]: 22.4 µM
